# Calls of active or inactive are those of the source. The rule behind the calls is not given here.
# How the values were obtained:
# [1] = system: Sortase A (Staphylococcus aureus), Q9S446 [UNDEFINED MUTATION]; experiment: (§1) Irreversible inhibition of recombinant Staphylococcus aureus sortase A deltaN24 expressed in Escherichia coli BL21(DE3) cells using Abz-LPATG-Dnp as substrate assessed as increase in Km preincubated for 60 mins followed by substrate addition and measured every 1 min for 15 mins by FRET-based assay; details: time 75.0 min
# How it was run: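 SrtA (5 µM) incubated 1 h at room temperature with compound or DMSO, then inhibitor removed by centrifugal filtration. Aliquots taken before and after filtration were assayed with Abz-LPATG-Dnp (0.78–200 µM for Sa enzyme, 0.2–50 µM for Sp enzyme) at ex 309/em 420 nm for 15 min. Km fitted; MTSET as control; triplicates, run in duplicate.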
# Staphylococcus aureus [2] = experiment: Antibiofilm activity against wild type Staphylococcus aureus Newman assessed as reduction in biofilm biomass at 25 to 200 uM incubated for 18 hrs by crystal violet staining based microplate reader analysis; assay type: functional, organism-based; details: dose 25-200 µM
# How it was run: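 S. aureus overnight culture diluted 1:1000 in TSB with inhibitor, grown static at 37 °C for 18 h. Wells rinsed with PBS, fixed with methanol 10 min, stained with 0.1% crystal violet 15 min. Stain dissolved in 33% acetic acid and A600 read. Three independent experiments, mean ± SEM.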
# Sortase A [3] = target: T1, Sortase A (Staphylococcus aureus, UniProt Q9S446); experiment: as §1, with “inactivation constant” for “increase in Km”, “fluorescence intensity based” for “FRET-based”
# How it was run: (§2)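 Variable inhibitor concentrations incubated with SaSrtAΔN24 or SpSrtAΔN81 for different times, followed by FRET enzyme kinetics with Abz-LPATG-Dnp. kobs fitted as kinact × [I]/(KI + [I]) to give kinact and KI.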
# [4] = Inhibition of recombinant Streptococcus pyogenes sortase A deltaN81 transpeptidation expressed in Escherichia coli BL21 (DE3) cells using Abz-LPATG-Dnp as substrate preincubated for 20 mins followed by substrate addition and measured every 1 min for 15 mins by FRET assay
# How it was run: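 His-tagged enzyme purified by Ni-NTA and gel filtration. 1 µM SrtA preincubated with compound (0.05–50 µM) for 20 min at room temperature in 50 mM Tris-HCl pH 7.5, 150 mM NaCl, 5 mM CaCl2. Reaction started with 10 µM Abz-LPATG-Dnp, read at ex 309/em 420 nm. IC50 from a sigmoidal dose–response fit; triplicates, two experiments.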
# [5] = system: Sortase A (Staphylococcus aureus), Q9S446 [UNDEFINED MUTATION]; experiment: as §1, with “maximum inactivation rate constant” for “increase in Km”, “fluorescence intensity based” for “FRET-based”; details: time 75.0 min; how it was run: as §2
# [6] = system: Sortase A (Staphylococcus aureus), Q9S446 [UNDEFINED MUTATION]; experiment: Irreversible inhibition of recombinant Staphylococcus aureus sortase A deltaN24 expressed in Escherichia coli BL21(DE3) cells assessed as thermal stabilization by measuring change in melting temperature incubated for 15 mins by Nano DSF assay
# How it was run: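 40 µg SaSrtAΔN24 (wild type or C184A) in 100 µL 50 mM Tris-HCl pH 9.0, 150 mM NaCl, 5 mM CaCl2 incubated with compound for 15 min at room temperature, then centrifuged. Label-free nanoDSF read at 330/350 nm while ramping 30–90 °C at 2 °C per min. Tm taken from the first derivative of the ratio.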
# Procathepsin L = Procathepsin L (Homo sapiens, UniProt P07711); experiment: Inhibition of cathepsin L (unknown origin) using Cbz-Phe-Arg-AMC as substrate at 20 uM preincubated for 5 mins followed by substrate addition and measured after 10 mins by fluorometric assay; details: time 15.0 min
# Chain of Procathepsin L (P07711 114-333 limits assumed): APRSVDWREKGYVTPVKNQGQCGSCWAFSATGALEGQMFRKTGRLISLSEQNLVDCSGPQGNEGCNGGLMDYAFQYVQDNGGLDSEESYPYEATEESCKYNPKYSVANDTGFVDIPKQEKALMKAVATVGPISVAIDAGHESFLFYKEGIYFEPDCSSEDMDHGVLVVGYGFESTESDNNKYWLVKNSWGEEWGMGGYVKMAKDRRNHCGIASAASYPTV
# How it was run: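 Cbz-Phe-Arg-AMC added (40 µM for B, 80 µM for L) and fluorescence read at ex 380/em 460 nm over 10 min. E64 at 6.25 nM as control. Triplicates, two experiments.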
# Staphylococcus aureus [7] = experiment: Antibacterial activity against Staphylococcus aureus USA300 assessed as inhibition of bacterial growth incubated for 16 to 18 hrs; assay type: functional; details: time 16-18 hrs
# How it was run: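 Broth microdilution: S. aureus in TSB, E. coli in LB. Overnight cultures diluted 1:1000, grown at 37 °C to A600 0.6, then diluted 1:400 into two-fold compound dilutions. Incubated 16–18 h at 37 °C without shaking. MIC taken as the lowest concentration with no visible growth. Two independent experiments.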
# Sortase A [8] = target: T1, Sortase A; experiment: Irreversible inhibition of recombinant Staphylococcus aureus sortase A deltaN24 expressed in Escherichia coli BL21(DE3) cells using Abz-LPATG-Dnp as substrate preincubated for 10 mins followed by substrate addition and measured every 1 min for 15 mins by FRET-based assay
# How it was run: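 SaSrtAΔN24 preincubated with compound for 10, 20, 40 or 60 min before FRET IC50 determination with Abz-LPATG-Dnp in Tris pH 7.5, NaCl, CaCl2 buffer.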
# Staphylococcus aureus [9] = experiment: Anti-virulence activity against Staphylococcus aureus USA300 assessed as decrease in SpA display on cell envelope by Western blot analysis; assay type: functional, organism-based; details: dose 25-200 µM, DDE = dose-dependent effect
# How it was run: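 S. aureus overnight culture diluted 1:1000 in TSB and grown with inhibitor until A600 3.0. Washed cells treated with 10 µg mL-1 lysostaphin in PBS for 15 min at 37 °C. Supernatant (cell-wall anchored proteins) run on SDS-PAGE and immunoblotted for SpA, with ClpP as loading control. Three independent experiments.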
# Staphylococcus aureus [10] = experiment: Anti-virulence activity against Staphylococcus aureus USA300 assessed as decrease in cell-wall anchored SpA level at 25 to 200 uM by FITC-labelled human IgG based […]; assay type: functional, organism-based; details: dose 25-200 µM
# How it was run: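 S. aureus grown in TSB (1:1000 dilution) with inhibitor until A600 1.0. Washed cells incubated with FITC-labelled human IgG in PBS for 30 min at room temperature in the dark, rinsed, and read by fluorescence. Three technical replicates, three independent experiments. Mean ± SEM, unpaired two-tailed Student's t test (n = 3).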
# [11] = Selectivity ratio of Ki for irreversible inhibition of recombinant Staphylococcus aureus sortase A deltaN24 expressed in Escherichia coli BL21(DE3) cells to Ki for irreversible inhibition of recombinant Streptococcus pyogenes sortase A deltaN81 expressed in Escherichia coli BL21(DE3) cells
# [12] = as §1, with “Streptococcus pyogenes” for “Staphylococcus aureus”, “deltaN81” for “deltaN24”, “inactivation constant” for “increase in Km”, “fluorescence intensity based” for “FRET-based”; how it was run: as §2
# Streptococcus pyogenes = experiment: Irreversible inhibition of recombinant Streptococcus pyogenes sortase A deltaN81 expressed in Escherichia coli BL21(DE3) cells using Abz-LPATG-Dnp as substrate assessed as maximum inactivation rate constant preincubated for 60 mins followed by substrate addition and measured every 1 min for 15 mins by fluorescence intensity based assay; details: time 75.0 min; how it was run: as §2
# Sortase A [13] = target: T1, Sortase A; experiment: Inhibition of recombinant Staphylococcus aureus sortase A deltaN24 transpeptidation expressed in Escherichia coli BL21 (DE3) cells using IsdA64 to 323 as substrate preincubated for 20 mins followed by substrate addition and measured after 1.5 hrs by SDS-PAGE-based assay
# How it was run: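 SrtA (200 µg mL-1) preincubated with inhibitor (1–50 µM) for 20 min at room temperature in Tris pH 7.5, NaCl, CaCl2 buffer. IsdA64-323 (300 µg mL-1 final) and 3 mM (Gly)3 added, incubated at 37 °C for 1.5 h, then run on 12% SDS-PAGE. IC50 from band quantification of precursor and mature product. Two independent experiments.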
smiles,measurement,setting,value
COc1ccc(/C=C/C=C2C(=O)NC(=O)NC2=O)cc1,inhibition,[1],Active
same,Activity,Staphylococcus aureus [2],Active
same,Ki,Sortase A [3],2450 nM
same,IC50,[4],1370 nM
same,Kinact,[5],0.185 min⁻¹
same,ΔTm,[6],4.1 °C
same,inhibition,Procathepsin L,Active
same,MIC,Staphylococcus aureus [7],> 512 µg/mL
same,IC50,Sortase A [8],1100 nM
same,Activity,Staphylococcus aureus [9],Dde
same,Activity,Staphylococcus aureus [10],Active
same,Ratio,[11],4
same,Ki,[12],686 nM
same,Kinact,Streptococcus pyogenes,0.044 min⁻¹
same,IC50,Sortase A [13],2650 nM
